Where two headings read alike, the source gives them in different places.
Legend:
[1] = subjects with severe renal impairment (eGFR 15.0–29.9 mL/min/1.73 m^2); cited from earlier work
[2] = system: bone turnover markers (P1NP, OC, serum NTX, CTX, urine NTX); experiment: Changes in trough values of bone turnover markers; type: in vivo, human; conditions: for GMRs (trough to baseline) of serum P1NP and serum OC: 6 weeks, then steady until day 43; for GMRs (trough to baseline) of serum NTX, serum CTX, and urine NTX: after the 6-week treatments
Summary of the method: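 Healthy postmenopausal women received sc synthetic human PTH 1-34 or saline placebo for 6 weeks. Markers were sampled pre-dose on days 1, 8, 15, 22, 29 and 36 and on day 43. Serum P1NP and CTX were measured by ECLIA, OC by IRMA, serum and urine NTX by ELISA; CTX only on days 1, 8, 29 and 43. Samples were assayed centrally. GMR of log-transformed trough to baseline, with 95% CI, by ANOVA per group.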

[3] = system: healthy Japanese postmenopausal women; experiment: Safety: incidence of adverse events; type: in vivo, human; conditions: 6 weeks, n = 20
Summary of the method: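 Randomized, single-blind, saline placebo-controlled trial in healthy Japanese postmenopausal women, with sc dosing for 6 weeks. Adverse events came from self-report, interviews or other tests, with onset, severity, seriousness, outcome and drug relationship recorded. Coding used MedDRA v17.1 preferred terms. Vital signs, 12-lead ECG, haematology, blood biochemistry and urinalysis were also monitored.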

[4] = Plasma teriparatide acetate pharmacokinetics after subcutaneous injection; type: in vivo, human
Summary of the method: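 Vials were reconstituted in saline at use. 28.2 μg was given sc into the abdomen; 56.5 μg sc into the upper arm, in Cohort 1 with saline at the other site. Plasma was drawn pre-dose and at 0.25–6 h post-dose on days 1 and 36, frozen, and assayed centrally by IRMA (LLOQ 21.46 pg/mL). Noncompartmental parameters; values below LLOQ set to zero for means; arithmetic mean ± SD.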

[5] = system: subjects in the safety assessment population; conditions: 24-month open-label once-weekly trial, cited from earlier work
[6] = system: patients with osteoporosis; conditions: TOWER trial, once-weekly 56.5 μg, cited from earlier work
[7] = system: subjects of phase 2b trial; conditions: cited from earlier work
[8] = Cohort 1 BIW: 28.2 μg twice weekly sc, intervals 3, 4 days
[9] = Cohort 1 QW: 56.5 μg once weekly sc
[10] = Cohort 2 BIW: 28.2 μg twice weekly sc, intervals 2, 5 days
[11] = Cohort 3 BIW: 28.2 μg twice weekly sc, intervals 1, 6 days

For `CC[C@H](C)[C@H](NC(=O)[C@H](CCC(=O)O)NC(=O)[C@H](CO)NC(=O)[C@@H](NC(=O)[C@@H](N)CO)C(C)C)C(=O)N[C@@H](CCC(N)=O)C(=O)N[C@@H](CC(C)C)C(=O)N[C@@H](CCSC)C(=O)N[C@@H](Cc1cnc[nH]1)C(=O)N[C@@H](CC(N)=O)C(=O)N[C@@H](CC(C)C)C(=O)NCC(=O)N[C@@H](CCCCN)C(=O)N[C@@H](Cc1cnc[nH]1)C(=O)N[C@@H](CC(C)C)C(=O)N[C@@H](CC(N)=O)C(=O)N[C@@H](CO)C(=O)N[C@@H](CCSC)C(=O)N[C@@H](CCC(=O)O)C(=O)N[C@@H](CCCN=C(N)N)C(=O)N[C@H](C(=O)N[C@@H](CCC(=O)O)C(=O)N[C@@H](Cc1c[nH]c2ccccc12)C(=O)N[C@@H](CC(C)C)C(=O)N[C@@H](CCCN=C(N)N)C(=O)N[C@@H](CCCCN)C(=O)N[C@@H](CCCCN)C(=O)N[C@@H](CC(C)C)C(=O)N[C@@H](CCC(N)=O)C(=O)N[C@@H](CC(=O)O)C(=O)N[C@H](C(=O)N[C@@H](Cc1cnc[nH]1)C(=O)N[C@@H](CC(N)=O)C(=O)N[C@@H](Cc1ccccc1)C(=O)O)C(C)C)C(C)C` [teriparatide], the elimination half-life [1] is given as “significantly prolonged”, the “GMRs (trough to baseline) of serum P1NP and serum OC” value ([2]; all 3 twice-weekly 28.2-μg groups) is given as “similarly increased to day 29 or day 36” and the “GMRs (trough to baseline) of serum NTX, serum CTX, and urine NTX” value ([2]; all twice-weekly 28.2-μg groups) is given as “did not increase”. For the same molecule, the “GMRs (trough to baseline) of serum P1NP and serum OC” value ([2]; once-weekly 56.5-μg group) was “similarly increased to day 29 or day 36”, the “GMRs (trough to baseline) of serum NTX, serum CTX, and urine NTX” value ([2]; once-weekly 56.5-μg group) was “did not increase” and the Abdominal pain [3, 8] was 0 (0.0) number of subjects (%). For the same molecule, the “Adverse events, Total” value [3, 8] was 12 (60.0) number of subjects (%), the Alanine aminotransferase increased [3, 8] was 0 (0.0) number of subjects (%) and the Arthralgia [3, 8] was 0 (0.0) number of subjects (%). For the same molecule, the Aspartate aminotransferase increased [3, 8] was 0 (0.0) number of subjects (%), the Blood pressure decreased [3, 8] was 0 (0.0) number of subjects (%) and the Chest discomfort [3, 8] was 0 (0.0) number of subjects (%). For the same molecule, the Constipation [3, 8] was 0 (0.0) number of subjects (%), the Dizziness [3, 8] was 1 (5.0) number of subjects (%) and the Dyspepsia [3, 8] was 1 (5.0) number of subjects (%). For the same molecule, the Feeling abnormal [3, 8] was 0 (0.0) number of subjects (%), the Fractured coccyx [3, 8] was 1 (5.0) number of subjects (%) and the Gamma-glutamyltransferase increased [3, 8] was 0 (0.0) number of subjects (%). For the same molecule, the Headache [3, 8] was 5 (25.0) number of subjects (%), the Injection site erythema [3, 8] was 2 (10.0) number of subjects (%) and the Malaise [3, 8] was 2 (10.0) number of subjects (%). The Nasopharyngitis [3, 8] was 0 (0.0) number of subjects (%), the Nausea [3, 8] was 9 (45.0) number of subjects (%) and the Pruritus [3, 8] was 0 (0.0) number of subjects (%). The Rash [3, 8] was 0 (0.0) number of subjects (%), the Somnolence [3, 8] was 0 (0.0) number of subjects (%) and the Vomiting [3, 8] was 4 (20.0) number of subjects (%). For the same molecule, the Abdominal pain [3, 9] was 0 (0.0) number of subjects (%), the “Adverse events, Total” value [3, 9] was 18 (90.0) number of subjects (%) and the Alanine aminotransferase increased [3, 9] was 2 (10.0) number of subjects (%). The Arthralgia [3, 9] was 1 (5.0) number of subjects (%), the Aspartate aminotransferase increased [3, 9] was 1 (5.0) number of subjects (%) and the Blood pressure decreased [3, 9] was 1 (5.0) number of subjects (%). For the same molecule, the Chest discomfort [3, 9] was 0 (0.0) number of subjects (%), the Constipation [3, 9] was 1 (5.0) number of subjects (%) and the Dizziness [3, 9] was 3 (15.0) number of subjects (%). For the same molecule, the Dyspepsia [3, 9] was 0 (0.0) number of subjects (%), the Feeling abnormal [3, 9] was 0 (0.0) number of subjects (%) and the Fractured coccyx [3, 9] was 0 (0.0) number of subjects (%). The Gamma-glutamyltransferase increased [3, 9] was 1 (5.0) number of subjects (%), the Headache [3, 9] was 15 (75.0) number of subjects (%) and the Injection site erythema [3, 9] was 2 (10.0) number of subjects (%). For the same molecule, the Malaise [3, 9] was 4 (20.0) number of subjects (%), the Nasopharyngitis [3, 9] was 0 (0.0) number of subjects (%) and the Nausea [3, 9] was 18 (90.0) number of subjects (%). For the same molecule, the Pruritus [3, 9] was 0 (0.0) number of subjects (%), the Rash [3, 9] was 0 (0.0) number of subjects (%) and the Somnolence [3, 9] was 1 (5.0) number of subjects (%). The Vomiting [3, 9] was 14 (70.0) number of subjects (%), the Abdominal pain [3, 10] was 1 (5.0) number of subjects (%) and the “Adverse events, Total” value [3, 10] was 12 (60.0) number of subjects (%). For the same molecule, the Alanine aminotransferase increased [3, 10] was 0 (0.0) number of subjects (%), the Arthralgia [3, 10] was 0 (0.0) number of subjects (%) and the Aspartate aminotransferase increased [3, 10] was 0 (0.0) number of subjects (%). The Blood pressure decreased [3, 10] was 0 (0.0) number of subjects (%), the Chest discomfort [3, 10] was 1 (5.0) number of subjects (%) and the Constipation [3, 10] was 0 (0.0) number of subjects (%). For the same molecule, the Dizziness [3, 10] was 0 (0.0) number of subjects (%), the Dyspepsia [3, 10] was 0 (0.0) number of subjects (%) and the Feeling abnormal [3, 10] was 1 (5.0) number of subjects (%). For the same molecule, the Fractured coccyx [3, 10] was 0 (0.0) number of subjects (%), the Gamma-glutamyltransferase increased [3, 10] was 0 (0.0) number of subjects (%) and the Headache [3, 10] was 4 (20.0) number of subjects (%). For the same molecule, the Injection site erythema [3, 10] was 3 (15.0) number of subjects (%), the Malaise [3, 10] was 0 (0.0) number of subjects (%) and the Nasopharyngitis [3, 10] was 1 (5.0) number of subjects (%). The Nausea [3, 10] was 10 (50.0) number of subjects (%), the Pruritus [3, 10] was 0 (0.0) number of subjects (%) and the Rash [3, 10] was 0 (0.0) number of subjects (%). The Somnolence [3, 10] was 0 (0.0) number of subjects (%), the Vomiting [3, 10] was 5 (25.0) number of subjects (%) and the Abdominal pain [3, 11] was 0 (0.0) number of subjects (%). For the same molecule, the “Adverse events, Total” value [3, 11] was 16 (80.0) number of subjects (%), the Alanine aminotransferase increased [3, 11] was 0 (0.0) number of subjects (%) and the Arthralgia [3, 11] was 0 (0.0) number of subjects (%). The Aspartate aminotransferase increased [3, 11] was 0 (0.0) number of subjects (%), the Blood pressure decreased [3, 11] was 0 (0.0) number of subjects (%) and the Chest discomfort [3, 11] was 0 (0.0) number of subjects (%). For the same molecule, the Constipation [3, 11] was 0 (0.0) number of subjects (%), the Dizziness [3, 11] was 0 (0.0) number of subjects (%) and the Dyspepsia [3, 11] was 0 (0.0) number of subjects (%). For the same molecule, the Feeling abnormal [3, 11] was 0 (0.0) number of subjects (%), the Fractured coccyx [3, 11] was 0 (0.0) number of subjects (%) and the Gamma-glutamyltransferase increased [3, 11] was 0 (0.0) number of subjects (%). The Headache [3, 11] was 6 (30.0) number of subjects (%), the Injection site erythema [3, 11] was 13 (65.0) number of subjects (%) and the Malaise [3, 11] was 0 (0.0) number of subjects (%). For the same molecule, the Nasopharyngitis [3, 11] was 0 (0.0) number of subjects (%), the Nausea [3, 11] was 10 (50.0) number of subjects (%) and the Pruritus [3, 11] was 1 (5.0) number of subjects (%). For the same molecule, the Rash [3, 11] was 1 (5.0) number of subjects (%), the Somnolence [3, 11] was 0 (0.0) number of subjects (%) and the Vomiting [3, 11] was 6 (30.0) number of subjects (%). The Tmax ([4]; human, plasma, sc, 28.2 ug) was ≤ 60 min, the half-life ([4]; human, plasma, sc, 28.2 ug) was 44.3 ± 6.12 min and the “accumulation of teriparatide acetate in plasma” value ([4]; multiple dosing of once-weekly 56.5 μg, 6 weeks) was “no accumulation”. For the same molecule, the “AUCinf and Cmax relative to the once-weekly 56.5-μg group” value ([4]; twice-weekly 28.2-μg groups) was “approximately half”, the “accumulation in the plasma” value ([4]; twice-weekly 28.2-μg injection treatment, regardless of dosing intervals, 6 weeks) was “not observed” and the “adverse events, subjects affected” value ([5]; 181 of 189 subjects) was 95.8%. For the same molecule, the abdominal discomfort ([5]; n = 25 of 189) was 13.2%, the Malaise ([5]; n = 33 of 189) was 17.5% and the Headache ([5]; n = 37 of 189) was 19.6%. For the same molecule, the Vomiting ([5]; n = 42 of 189) was 22.2%, the Nausea ([5]; n = 69 of 189) was 36.5% and the “adverse events, subjects affected” value ([6]; 271 of 290 subjects) was 93.4%. The Malaise ([6]; n = 21 of 290) was 7.2%, the abdominal discomfort ([6]; n = 22 of 290) was 7.6% and the Vomiting ([6]; n = 33 of 290) was 11.4%. For the same molecule, the Headache ([6]; n = 39 of 290) was 13.4%, the Nausea ([6]; n = 59 of 290) was 20.3% and the “Incidence of adverse events” value ([7]; once-weekly 14.1-μg dosing group, 14 of 73 subjects) was 19.2%. The frequency of nausea ([7]; once-weekly 14.1-μg group, 4 of 73 patients) was 5.5%, the “Incidence of adverse events” value ([7]; once-weekly 28.2-μg dosing group, 14 of 75) was 18.7% and the frequency of nausea ([7]; once-weekly 28.2-μg group, 7 of 75) was 9.3%. For the same molecule, the “Incidence of adverse events” value ([7]; once-weekly 56.5-μg dosing group, 30 of 72) was 41.7% and the frequency of nausea ([7]; once-weekly 56.5-μg group, 15 of 72) was 20.8%.

Source: PMC7004090 (Clinical Pharmacology in Drug Development, 2019)
